Measurements as given in ChEMBL document CHEMBL1153904, “FR290581, a novel sordarin derivative: synthesis and antifungal activity” (Bioorg Med Chem Lett, 2009).
Converted amounts (≈) assume the structure as drawn.

Columns and labels:
[1] = test system: Candida parapsilosis; assay: Antifungal activity against Candida parapsilosis ATCC 22019; type: functional; conditions: Lodderomyces parapsilosis
Summary of the method: (§1)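 Read-out is the minimum inhibitory concentration, in µg/mL.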

[2] = test system: Aspergillus fumigatus; assay: Antifungal activity against Aspergillus fumigatus ATCC 204305; type: functional; summary of the method: as §1
[3] = test system: Candida albicans; assay: Antifungal activity against Candida albicans FP633 in po dosed ICR mouse assessed as kidney burden per gram of tissue at 20 mg/kg, po after 24 hrs of inoculation; type: functional
Summary of the method: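 Mouse systemic C. albicans infection, oral dosing, n = 5 per group. Kidney fungal burden was read as log cfu per g kidney at 24 h after inoculation and expressed as the change relative to the 0 h control. Significance was tested against the 0 h control by Dunnett comparison.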

[4] = test system: Candida tropicalis; assay: Antifungal activity against Candida tropicalis 21005; type: functional; summary of the method: as §1
[5] = test system: Nakaseomyces glabratus; assay: Antifungal activity against Candida glabrata ATCC 90030; type: functional; summary of the method: as §1
[6] = test system: Candida albicans; assay: Antifungal activity against fluconazole-resistant Candida albicans 22009; type: functional
[7] = test system: Cryptococcus neoformans; assay: Antifungal activity against Cryptococcus neoformans TIMM 0354; type: functional; summary of the method: as §1
[8] = test system: Candida albicans; assay: Antifungal activity against Candida albicans ATCC 90028; type: functional
[9] = test system: Candida albicans; assay: Antifungal activity against Candida albicans FP633 in po dosed ICR mouse candidiasis model treated after 1 hr post infection for 4 days; type: functional
Summary of the method: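 ED50 (mg/kg) determined in a mouse systemic candidiasis model, with compound given orally.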

[10] = Cmax in mouse at 2 mg/kg, po; type: ADME, organism-based; design: dose 2 mg/kg, route oral; conditions: in vivo
Summary of the method: (§2)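 Mice received a single oral dose of 2 mg/kg. Cmax is reported in µg/mL and half-life in hours.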

[11] = Half life in mouse at 2 mg/kg, po; type: ADME, organism-based; design: dose 2 mg/kg, route oral; conditions: in vivo; summary of the method: as §2
[12] = test system: Candida albicans; assay: Antifungal activity against Candida albicans […] in ICR mouse serum drug administered po twice a day; type: functional
Summary of the method: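 MIC measured in mouse serum, in µg/mL.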

Question: Which results are given for OC(Cn1cncn1)(Cn1cncn1)c1ccc(F)cc1F [FLUCONAZOLE]?
Answer: MIC [1]: 1 µg/mL (≈ 3.27 µM); MIC [2]: > 128 µg/mL; deltalog10CFU [3]: -0.19; MIC [4]: 0.25 µg/mL (≈ 0.816 µM); MIC [5]: 16 µg/mL (≈ 52.2 µM); MIC [6]: 128 µg/mL (≈ 418 µM); MIC [7]: 0.25 µg/mL (≈ 0.816 µM); MIC [8]: 0.125 µg/mL (≈ 0.408 µM)

Question: With CO[C@H]1[C@@H](O)[C@H](O)[C@H](OC[C@@]23C[C@@H]4[C@H](C)CC[C@H]4[C@@]4(C=O)CC2C=C(C(C)C)[C@@]34C(=O)O)O[C@@H]1C [SORDARIN] as the compound, how does the MIC [1] read?
Answer: The MIC was over 128 µg/mL.

Question: What about the MIC [2] of the same compound?
Answer: Its MIC is over 128 µg/mL.

Question: What about the ED50 [9] of the same compound?
Answer: Its ED50 is over 40 mg/kg.

Question: What about the MIC [4] of the same compound?
Answer: The MIC was 64 µg/mL (≈ 130 µM).

Question: What about the MIC [5] of the same compound?
Answer: The MIC was 64 µg/mL (≈ 130 µM).

Question: What about the Cmax [10] of the same compound?
Answer: The Cmax was 20 ng/mL.

Question: And the MIC [6]?
Answer: The MIC was 64 µg/mL (≈ 130 µM).

Question: What about the half-life [11] of the same compound?
Answer: Its half-life is 0.33 h.

Question: And the MIC [12]?
Answer: The MIC was 32 µg/mL (≈ 65 µM).

Question: And the MIC [7]?
Answer: Its MIC is over 128 µg/mL.

Question: What about the MIC [8] of the same compound?
Answer: Its MIC is 32 µg/mL (≈ 65 µM).

Question: With CCCC[C@@H]1C[C@H](C23C[C@@H]4[C@H](C)CC[C@H]4[C@@]4(C=O)CC2C=C(C(C)C)[C@@]34C(=O)O)O[C@H]1CN1CCC(N2C[C@@H](C)O[C@@H](C)C2)CC1 as the compound, how does the MIC [1] read?
Answer: The MIC was 8 µg/mL (≈ 12.5 µM).

Question: What about the MIC [2] of the same compound?
Answer: Its MIC is 128 µg/mL (≈ 200 µM).

Question: And the deltalog10CFU [3]?
Answer: The deltalog10CFU was -1.09.

Question: What about the ED50 [9] of the same compound?
Answer: Its ED50 is 2 mg/kg.

Question: And the MIC [4]?
Answer: The MIC was 0.5 µg/mL (≈ 0.783 µM).

Question: What about the MIC [5] of the same compound?
Answer: The MIC was 1 µg/mL (≈ 1.57 µM).

Question: And the Cmax [10]?
Answer: Its Cmax is 1000 ng/mL.

Question: What about the MIC [6] of the same compound?
Answer: Its MIC is 0.5 µg/mL (≈ 0.783 µM).

Question: What about the half-life [11] of the same compound?
Answer: The half-life was 3.4 h.

Question: What about the MIC [12] of the same compound?
Answer: Its MIC is 0.25 µg/mL (≈ 0.391 µM).

Question: What about the MIC [7] of the same compound?
Answer: Its MIC is 4 µg/mL (≈ 6.26 µM).

Question: What about the MIC [8] of the same compound?
Answer: The MIC was 0.5 µg/mL (≈ 0.783 µM).
